Results taken from ChEMBL document CHEMBL3286243, “Polyhydroxyanthraquinones as quorum sensing inhibitors from the guttates of Penicillium restrictum and their analysis by desorption electrospray ionization mass spectrometry” (J Nat Prod, 2014).
Positions of bridges follow the written chain, without caps; N, C: chain ends. Residues, ends and D or L forms follow the SMILES beside them.

Molecular target: T1, Accessory gene regulator protein A (Staphylococcus aureus) (UniProt P0A0I7)
T1 sequence (whole entry): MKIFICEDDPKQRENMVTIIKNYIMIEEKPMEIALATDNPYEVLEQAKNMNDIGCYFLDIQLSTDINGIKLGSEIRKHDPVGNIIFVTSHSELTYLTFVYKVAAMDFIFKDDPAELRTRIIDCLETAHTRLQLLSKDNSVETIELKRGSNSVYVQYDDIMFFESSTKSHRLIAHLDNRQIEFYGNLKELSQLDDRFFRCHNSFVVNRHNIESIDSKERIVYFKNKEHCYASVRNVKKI
Test: Inhibition of AGR quorum sensing system-mediated delta toxin production in methicillin-resistant Staphylococcus aureus AH2759 incubated for 15 hrs by Western blotting analysis
Outline: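 Cultures from the agr P3-lux plate were pooled and filtered (0.22 μm). Medium (2.5 μL) was run on 15% SDS-PAGE and transferred to PVDF. Blots were blocked overnight at 4 °C in milk/BSA in TBST, then probed 1 h at rt with rabbit anti-delta toxin (1:2000) and HRP anti-rabbit (1:10 000). Detection was chemiluminescence on X-ray film. AIP-2-treated cultures were included.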

Row | SMILES | inhibition
1 | O=C(O)c1cc(O)c2c(c1)C(=O)c1cc(O)c(O)c(O)c1C2=O | Dose-dependent effect
2 | O=C1c2cc(O)cc(O)c2C(=O)c2c(O)cc(CO)cc21 | Dose-dependent effect
3 | CC(C)C[C@@H]1NC(=O)[C@H](CO)NC(=O)[C@H](CO)NC(=O)[C@@H](NC(=O)[C@H](C)NC(=O)[C@H](CC(N)=O)NC(=O)[C@@H](NC(=O)CN)C(C)C)CSC(=O)[C@H](Cc2ccccc2)NC1=O (H-GVNACSSLF; thioester 5-C) | Dose-dependent effect
4 | CC(=O)C(O)c1cc(O)c2c(c1)C(=O)c1cc(O)cc(O)c1C2=O (centres undefined) | Dose-dependent effect
